Experimental data published in EPA's CvTdb concentration-time database.
“And” between values parts separate entries of the source, which are not always exact repeats. Equal entries are not always repeated.

Columns and labels:
Rat [1] = assay: concentration in plasma after dosing; settings: 2 h; dosed: Gemfibrozil; 50 mg/kg; oral; Male; Sprague-Dawley
Rat [2] = assay: concentration in plasma after dosing; settings: 5 min; dosed: Gemfibrozil; 50 mg/kg; oral; Male; Sprague-Dawley
Rat [3] = assay: concentration in plasma after dosing; settings: 10 min; dosed: Gemfibrozil; 4.29 mg/kg; oral; Male; Sprague-Dawley
Rat [4] = assay: concentration in plasma after dosing; settings: 4 h; dosed: Gemfibrozil; 50 mg/kg; oral; Male; Sprague-Dawley
Rat [5] = assay: concentration in plasma after dosing; settings: 10 h; dosed: Gemfibrozil; 4.29 mg/kg; oral; Male; Sprague-Dawley
Rat [6] = assay: concentration in plasma after dosing; settings: 4 h; dosed: Gemfibrozil; 100 mg/kg; oral; Male; Sprague-Dawley
Rat [7] = assay: concentration in plasma after dosing; settings: 5 min; dosed: Gemfibrozil; 4.29 mg/kg; oral; Male; Sprague-Dawley
Rat [8] = assay: concentration in brain after dosing; settings: 4 h; dosed: 2-Methyltetrahydrofuran; 40 mg/kg; iv; Male; Harlan Sprague Dawley
Rat [9] = assay: concentration in brain after dosing; settings: 4 h; dosed: 2-Methyltetrahydrofuran; 40 mg/kg; iv; Female; Harlan Sprague Dawley
Rat [10] = assay: concentration in plasma after dosing; settings: 2 min; dosed: 2-Methyltetrahydrofuran; 40 mg/kg; iv; Female; Harlan Sprague Dawley
Rat [11] = assay: concentration in plasma after dosing; settings: 7 min; dosed: 2-Methyltetrahydrofuran; 40 mg/kg; iv; Male; Harlan Sprague Dawley
human [12] = assay: concentration in expired air after dosing; settings: dosed: trichloroethylene, 100 ppm, inhalation, duration: 4 hr, person
Summary of the method: (§1)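 Sampling and analytical methods are those of each source and frequently went unreported. The concentration-versus-time and amount-versus-time points were compiled from published in vivo toxicokinetic studies and two structured collections. Most were digitised from plot screenshots with WebPlotDigitizer, with others copied from tables, in the reported units.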

human [13] = assay: concentration in expired air after dosing; settings: dosed: trichloroethylene, 100 ppm, inhalation, duration: 4 hr, person; remark: listed apart in the source
Summary of the method: as §1

human [14] = assay: concentration in expired air after dosing; settings: dosed: trichloroethylene, 100 ppm, inhalation, duration: 4 hr, person; remark: listed apart in the source
Summary of the method: as §1

Rat [15] = assay: concentration in kidney after dosing; settings: 864 h; dosed: Perfluorooctane Sulfonate; 2 mg/kg; oral; Female; Harlan Sprague Dawley
Rat [16] = assay: concentration in brain after dosing; settings: 0.5 h; dosed: Perfluorohexanoic Acid; 80 mg/kg; oral; Male; Harlan Sprague Dawley
Rat [17] = assay: concentration in liver after dosing; settings: 0.5 h; dosed: Perfluorohexanoic Acid; 80 mg/kg; oral; Male; Harlan Sprague Dawley
Rat [18] = assay: concentration in plasma after dosing; settings: 0.5 h; dosed: Perfluorohexanoic Acid; 80 mg/kg; oral; Male; Harlan Sprague Dawley
Rat [19] = assay: concentration in plasma after dosing; settings: dosed: Perfluorohexanoic Acid, 40 mg/kg, oral, Male, Harlan Sprague Dawley
Rat [20] = assay: concentration in kidney after dosing; settings: 1 h; dosed: Perfluorohexanoic Acid; 80 mg/kg; oral; Female; Harlan Sprague Dawley
Rat [21] = assay: concentration in plasma after dosing; settings: dosed: Perfluorohexanoic Acid, 80 mg/kg, oral, Male, Harlan Sprague Dawley
Rat [22] = assay: concentration in liver after dosing; settings: 12 h; dosed: Fluorotelomer alcohol 8+2; 24 mg/kg; oral; Male; Harlan Sprague Dawley
Rat [23] = assay: concentration in plasma after dosing; settings: 5 min; dosed: 678-39-7; 12 mg/kg; iv; Male; F344
Rat [24] = assay: concentration in plasma after dosing; settings: 3 h; dosed: Fluorotelomer alcohol 8+2; 12 mg/kg; oral; Male; Harlan Sprague Dawley

Cc1ccc(C)c(OCCCC(C)(C)C(=O)O)c1 [Gemfibrozil]
Settings | concentration in plasma [ng/mL]
Rat [1] | 7210
Rat [2] | 7230
Rat [3] | 606
Rat [4] | 2860
Rat [5] | 189
Rat [6] | 7120
Rat [7] | 485

CC1CCCO1 (configuration not stated) [2-Methyltetrahydrofuran]
Settings | concentration in brain [ng/mL] | concentration in plasma [ng/mL]
Rat [8] | 184 | –
Rat [9] | 111 | –
Rat [10] | – | 55300
Rat [11] | – | 57300

ClC=C(Cl)Cl [trichloroethylene]
Settings | concentration in expired air
human [12], 0 h | 1940 nM
human [12], 0.053 h | 22.4 ppm
human [12], 0.17 h | 302 nM
human [12], 0.2372 h | 3.23 ppm
human [12], 0.3175 h | 7.33 ppm
human [12], 0.4773 h | 6.01 ppm
human [12], 0.5 h | 200 nM
human [12], 0.5703 h | 2.6 ppm
human [12], 0.97 h | 1.56 ppm
human [12], 1 h | 129 nM
human [12], 1.022 h | 2.96 ppm
human [12], 1.5 h | 101 nM
human [12], 2 h | 79 nM
human [12], 2.009 h | 0.691 ppm
human [12], 2.015 h | 1.22 ppm
human [12], 2.5 h | 62 nM
human [12], 3 h | 61 nM
human [12], 3.5 h | 54 nM
human [12], 4 h | 49 nM
human [12], 4.021 h | 0.521 ppm
human [12], 4.039 h | 1.03 ppm
human [12], 4.5 h | 43 nM
human [12], 5 h | 42 nM
human [12], 5.996 h | 0.868 ppm
human [12], 6 h | 33 nM
human [12], 6.02 h | 0.517 ppm
human [12], 7 h | 27 nM
human [12], 7.979 h | 0.777 ppm
human [12], 8 h | 21 nM
human [12], 9 h | 21 nM
human [12], 10 h | 16 nM
human [12], 10.1 h | 0.554 ppm
human [12], 326 s | 12.3 ppm
human [13], 0.2144 h | 4.28 ppm
human [13], 0.5331 h | 2.8 ppm
human [13], 1.023 h | 1.97 ppm
human [13], 2.042 h | 1.38 ppm
human [13], 4.039 h | 0.761 ppm
human [13], 5.983 h | 0.736 ppm
human [13], 7.98 h | 0.579 ppm
human [13], 10.1 h | 0.488 ppm
human [14], 0.1172 h | 7.17 ppm
human [14], 0.1972 h | 5.83 ppm
human [14], 0.3304 h | 5.7 ppm
human [14], 0.4637 h | 4.83 ppm
human [14], 0.9967 h | 2.59 ppm
human [14], 2.009 h | 1.89 ppm
human [14], 4.021 h | 1.39 ppm
human [14], 5.993 h | 1.35 ppm
human [14], 8.019 h | 1.01 ppm
human [14], 10.04 h | 1.08 ppm
human [14], 12.02 h | 0.874 ppm
human [14], 38 s | 21.7 ppm
human [14], 230 s | 14.3 ppm and 10.8 ppm

O=S(=O)([O-])C(F)(F)C(F)(F)C(F)(F)C(F)(F)C(F)(F)C(F)(F)C(F)(F)C(F)(F)F [Perfluorooctane Sulfonate]
Settings | concentration in kidney [ng/g]
Rat [15] | 1390

O=C(O)C(F)(F)C(F)(F)C(F)(F)C(F)(F)C(F)(F)F [Perfluorohexanoic Acid]
Settings | concentration in brain [ng/g] | concentration in kidney [ng/g] | concentration in liver [ng/g] | concentration in plasma [ng/mL]
Rat [16] | 2590 | – | – | –
Rat [17] | – | – | 102000 | –
Rat [18] | – | – | – | 105000
Rat [20] | – | 85800 | – | –

concentration in plasma [ng/mL]
Settings | 0.25 h | 5 min | 6 h | 9 h
Rat [19] | 44500 | – | 26700 | –
Rat [21] | – | 35400 | – | 3240

O=C(O)CCC(F)(F)C(F)(F)C(F)(F)C(F)(F)C(F)(F)C(F)(F)C(F)(F)F [Fluorotelomer acid 7+3]
Settings | concentration in liver [ng/g] | concentration in plasma [ng/mL]
Rat [22] | 1580 | –
Rat [23] | – | 13.1
Rat [24] | – | 726
